How the values were obtained:
[1] = biological target: T1, Adenosine receptor A3 (Homo sapiens) (UniProt P0DMS8); test: Percentage of blockade by 1 uM of the inhibition by 100 nM IB-MECA-inhibited cAMP accumulation in CHO cells expressing human adenosine A3 receptor.; type: functional, cell-based
T1 sequence (whole entry): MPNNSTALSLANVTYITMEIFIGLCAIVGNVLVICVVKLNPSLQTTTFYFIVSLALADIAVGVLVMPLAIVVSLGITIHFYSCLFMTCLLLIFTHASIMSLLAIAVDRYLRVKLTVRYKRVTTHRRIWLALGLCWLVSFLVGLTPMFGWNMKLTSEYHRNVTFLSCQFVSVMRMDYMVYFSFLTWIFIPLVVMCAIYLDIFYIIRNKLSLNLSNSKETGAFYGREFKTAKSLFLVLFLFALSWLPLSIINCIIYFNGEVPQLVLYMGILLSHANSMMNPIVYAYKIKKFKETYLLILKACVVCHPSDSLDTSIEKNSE
Summary of the method: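 CHO cells stably expressing human A3 receptor; membranes in 50 mM Tris HCl, 10 mM MgCl2, 1 mM EDTA pH 7.4 with 5 μM GTP, 0.5 mM […] and 2.0 IU/mL adenosine deaminase. Preincubated 10 min at 37 °C, then IB-MECA (100 nM) and/or antagonist with 1 mM ATP and 10 μM forskolin for 10 min. Boiled 2 min. cAMP read by [3H]cAMP competition with adrenal binding protein.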

Adenosine receptor A2b [2] = biological target: T2, Adenosine receptor A2b (Homo sapiens, UniProt P29275); test: Displacement of [3H]DPCPX from Adenosine A2b receptor expressed in CHO cells; type: cell-based
T2 sequence (P29275 whole entry): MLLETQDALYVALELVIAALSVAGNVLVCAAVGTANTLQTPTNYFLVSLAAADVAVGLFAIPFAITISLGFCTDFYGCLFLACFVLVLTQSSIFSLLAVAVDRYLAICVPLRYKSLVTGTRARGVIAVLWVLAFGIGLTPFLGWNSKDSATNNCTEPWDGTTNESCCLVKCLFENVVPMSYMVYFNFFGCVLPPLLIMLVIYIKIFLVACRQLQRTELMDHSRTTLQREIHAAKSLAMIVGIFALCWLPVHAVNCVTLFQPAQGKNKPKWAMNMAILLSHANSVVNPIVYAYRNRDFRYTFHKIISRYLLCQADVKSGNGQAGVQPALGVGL

Adenosine receptor A3 [3] = biological target: T3, Adenosine receptor A3 (Homo sapiens, UniProt P0DMS8); test: biochemical
T3 sequence (P0DMS8 whole entry): T1 sequence (whole entry)

Adenosine receptor A2a [4] = biological target: T4, Adenosine receptor A2a (Homo sapiens, UniProt P29274); test: Displacement of [3H]-SCH- 58261 from human adenosine A2A receptor expressed in CHO cells; range 2826-3761; type: cell-based
T4 sequence (P29274 whole entry): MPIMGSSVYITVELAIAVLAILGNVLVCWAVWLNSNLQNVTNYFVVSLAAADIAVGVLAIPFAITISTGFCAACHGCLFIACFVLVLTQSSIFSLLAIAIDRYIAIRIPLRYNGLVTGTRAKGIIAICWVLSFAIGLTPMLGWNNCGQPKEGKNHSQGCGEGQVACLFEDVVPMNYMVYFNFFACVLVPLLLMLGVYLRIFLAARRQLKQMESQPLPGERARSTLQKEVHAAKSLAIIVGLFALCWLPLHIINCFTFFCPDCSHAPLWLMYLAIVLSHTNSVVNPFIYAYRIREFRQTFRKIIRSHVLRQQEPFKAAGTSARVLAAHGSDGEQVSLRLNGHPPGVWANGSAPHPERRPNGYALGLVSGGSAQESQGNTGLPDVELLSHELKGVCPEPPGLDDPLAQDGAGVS

Adenosine receptor A1 [5] = biological target: T5, Adenosine receptor A1 (Homo sapiens, UniProt P30542); test: Tested for inhibitory activity against human adenosine A1 receptor by displacement of [3H]DPCPX expressed in CHO cells; value ranges from 2362-2575; type: cell-based
T5 sequence (P30542 whole entry): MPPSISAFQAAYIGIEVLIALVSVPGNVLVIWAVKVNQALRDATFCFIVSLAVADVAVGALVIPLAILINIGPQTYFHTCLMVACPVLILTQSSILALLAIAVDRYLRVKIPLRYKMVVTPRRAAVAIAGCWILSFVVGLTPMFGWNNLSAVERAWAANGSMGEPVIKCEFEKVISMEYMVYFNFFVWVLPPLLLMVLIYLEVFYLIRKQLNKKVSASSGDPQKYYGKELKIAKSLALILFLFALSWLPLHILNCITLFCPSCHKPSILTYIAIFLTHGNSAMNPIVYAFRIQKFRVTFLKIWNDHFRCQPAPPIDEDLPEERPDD

[6] = biological target: Adenosine receptors; A1 & A3 (Homo sapiens) (UniProt P30542+P0DMS8); test: Ratio of binding affinity of human A1 receptor to that of human A3 receptor; type: protein assay
Summary of the method: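 Ki ratio from displacement in CHO membranes, 6–8 concentrations, n=3-6, filtration counting. A1: 1 nM [3H]DPCPX, 50 μg protein, 120 min at 25 °C, nonspecific with 10 μM CHA. A3: 1 nM [3H]MRE3008-F20, 50 μg protein, Tris/10 mM MgCl2 pH 7.4, 120 min at 4 °C, nonspecific with 1 μM MRE3008-F20.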

[7] = biological target: Adenosine receptors; A2b & A3 (Homo sapiens) (UniProt P29275+P0DMS8); test: Ratio of binding affinity of human A2B receptor to that of human A3 receptor; type: protein assay
Summary of the method: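 Ki ratio, n=3-6, 6–8 concentrations. A2B in HEK-293 membranes (20 μg): 40 nM [3H]DPCPX, 50 mM Tris HCl, 10 mM MgCl2, 1 mM EDTA, 0.1 mM benzamidine pH 7.4, 2 IU/mL adenosine deaminase, 60 min at 25 °C, nonspecific with 100 μM NECA. A3 in CHO membranes (50 μg): 1 nM [3H]MRE3008-F20, 120 min at 4 °C.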

Adenosine receptor A1 [8] = biological target: T5, Adenosine receptor A1; test: Displacement of [3H]DPCPX from human adenosine A1 receptor expressed in CHO cells; range 267-453; type: cell-based
Adenosine receptor A3 [9] = biological target: T3, Adenosine receptor A3; test: Displacement of [3H]MRE3008-F20 from human adenosine A3 receptor expressed in CHO cells; range 3228-3614; type: cell-based
Adenosine receptor A2a [10] = biological target: T4, Adenosine receptor A2a; test: Displacement of [3H]-SCH- 58261 from human adenosine A2A receptor expressed in CHO cells; range 730-1100; type: cell-based
Adenosine receptor A2b [11] = biological target: T2, Adenosine receptor A2b; test: Displacement of [3H]DPCPX from Adenosine A2b receptor expressed in HEK-293 cells; range 3828-4817
Adenosine receptor A2b [12] = biological target: T2, Adenosine receptor A2b; test: Displacement of [3H]DPCPX from Adenosine A2b receptor expressed in […]; range 56-75; type: cell-based
Adenosine receptor A3 [13] = biological target: T3, Adenosine receptor A3; test: Displacement of [3H]MRE3008-F20 from human adenosine A3 receptor expressed in CHO cells; range 285-385; type: cell-based
Adenosine receptor A2a [14] = biological target: T4, Adenosine receptor A2a; test: Displacement of [3H]-SCH- 58261 from human adenosine A2A receptor expressed in CHO cells; range 1.70-2.10; type: cell-based
Summary of the method: (§1)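 Membranes from CHO cells stably expressing human A2A receptor, grown in DMEM/F12 without nucleosides, resuspended in 50 mM Tris HCl, 10 mM MgCl2, pH 7.4; 50 μg protein/assay. Competition with [3H]SCH 58261 at 6–8 or more compound concentrations, 60 min at 25 °C; nonspecific binding with 50 μM NECA. Filtration on GF/B filters, scintillation counting; n=3-6.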

Adenosine receptor A2a [15] = biological target: T4, Adenosine receptor A2a; test: biochemical
Adenosine receptor A2b [16] = biological target: T2, Adenosine receptor A2b; test: Displacement of [3H]DPCPX from Adenosine A2b receptor expressed in HEK-293 cells; range 38-63
Adenosine receptor A3 [17] = biological target: T3, Adenosine receptor A3; test: Displacement of [3H]MRE3008-F20 from human adenosine A3 receptor expressed in CHO cells; range 378-488; type: cell-based
Adenosine receptor A2a [18] = biological target: T4, Adenosine receptor A2a; test: Displacement of [3H]-SCH- 58261 from human adenosine A2A receptor expressed in CHO cells; range 47-78; type: cell-based; summary of the method: as §1
[19] = biological target: T1, Adenosine receptor A3 (Homo sapiens); conditions: CHO, 1 uM
Adenosine receptor A3 [20] = biological target: T3, Adenosine receptor A3; test: Displacement of [3H]MRE3008-F20 from human adenosine A3 receptor expressed in CHO cells; range 23-40; type: cell-based
Adenosine receptor A1 [21] = biological target: T5, Adenosine receptor A1; test: Displacement of [3H]DPCPX from human adenosine A1 receptor expressed in CHO cells; range 149-204; type: cell-based
Adenosine receptor A2b [22] = biological target: T2, Adenosine receptor A2b; test: Displacement of [3H]DPCPX from Adenosine A2b receptor expressed in CHO cells; range 45-64; type: cell-based; conditions: in the assay text read “HEK-293 cells” for “CHO cells”
Summary of the method: (§2)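 Human recombinant A2B receptor was expressed in HEK-293 cell membranes (20 μg protein). Incubated with 40 nM [3H]DPCPX in 50 mM Tris HCl, 10 mM MgCl2, 1 mM EDTA, 0.1 mM benzamidine, pH 7.4, with 2 IU/mL adenosine deaminase, at least 6–8 test concentrations, 60 min, 25 °C. Nonspecific binding was taken with 100 μM NECA; n=3-6.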

Adenosine receptor A3 [23] = biological target: T3, Adenosine receptor A3; test: Inhibition of cAMP accumulation in CHO cells expressing human adenosine A3 receptor; range 4.0-7.5; type: functional, cell-based
[24] = biological target: T1, Adenosine receptor A3 (Homo sapiens); conditions: CHO, 1 uM; remark: listed apart in the source
Adenosine receptor A3 [25] = biological target: T3, Adenosine receptor A3; test: Displacement of [3H]MRE3008-F20 from human adenosine A3 receptor expressed in CHO cells; range 0.85-0.98; type: cell-based
Adenosine receptor A2b [26] = biological target: T2, Adenosine receptor A2b; test: Displacement of [3H]-DPCPX from Adenosine A2b receptor expressed in CHO cells; range 50-63; type: cell-based; conditions: in the assay text read “HEK-293 cells” for “CHO cells”; summary of the method: as §2

COc1ccc(NC(=O)Nc2nc3nn(CCc4cccc5ccccc45)cc3c3nc(-c4ccco4)nn23)cc1
inhibition [1]: 52%
Ki (Adenosine receptor A2b [2]): > 10 µM
Ki (Adenosine receptor A3 [3]): 0.016 µM
Ki (Adenosine receptor A2a [4]): 3.26 µM
Ki (Adenosine receptor A1 [5]): 2.47 µM
Ratio [6]: 154
Ratio [7]: > 625

Nc1nc2nn(CCc3cccc4ccccc34)cc2c2nc(-c3ccco3)nn12
inhibition [1]: 4%
Ki (Adenosine receptor A1 [8]): 0.348 µM
Ki (Adenosine receptor A3 [9]): 3.42 µM
Ki (Adenosine receptor A2a [10]): 0.896 µM
Ki (Adenosine receptor A2b [11]): 4.29 µM
Ratio [6]: 0.1
Ratio [7]: 1.26

CCn1cc2c(nc(N)n3nc(-c4ccco4)nc23)n1
inhibition [1]: 25%
Ki (Adenosine receptor A2b [12]): 0.065 µM
Ki (Adenosine receptor A3 [13]): 0.331 µM
Ratio [6]: 0.015
Ratio [7]: 0.19
Ki (Adenosine receptor A2a [14]): 0.00195 µM

Nc1nc2nn(CCCc3ccccc3)cc2c2nc(-c3ccco3)nn12
Ki (Adenosine receptor A2a [15]): 0.00016 µM
inhibition [1]: 18%
Ki (Adenosine receptor A2b [16]): 0.049 µM
Ki (Adenosine receptor A3 [17]): 0.43 µM
Ratio [6]: 0.007
Ratio [7]: 0.011

COc1ccc(NC(=O)Nc2nc3nn(CCC(C)C)cc3c3nc(-c4ccco4)nn23)cc1
Ki (Adenosine receptor A2a [18]): 0.065 µM
inhibition [19]: 48%
Ki (Adenosine receptor A3 [20]): 0.03 µM
Ki (Adenosine receptor A1 [21]): 0.175 µM
Ratio [6]: 5.8
Ki (Adenosine receptor A2b [22]): 0.054 µM
Ratio [7]: 1.8

CCCn1cc2c(nc(NC(=O)Nc3cccc(Cl)c3)n3nc(-c4ccco4)nc23)n1
IC50 (Adenosine receptor A3 [23]): 0.0055 µM
inhibition [24]: 80%
Ki (Adenosine receptor A3 [25]): 0.0009 µM
Ki (Adenosine receptor A2b [26]): 0.057 µM
Ratio [6]: 33
Ratio [7]: 62.6

From ChEMBL document CHEMBL1133118 (J Med Chem, 2000)
